Results: the array DNA melting data of Ke et al. (doi:10.1101/2024.01.08.574731)

How the values were obtained:
[1] = melting temperature; fluorescence melt of hairpins on a sequencing array, two-state fit, raised by 9.35 °C to match UV melts; settings: sodium 0.088 M
Summary of the method: (§1)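 Folding enthalpy and melting temperature were estimated with bootstrapped two-state fits and combined across four replicates by inverse-variance weighting, with fitted temperatures raised by 9.35 °C to match UV melts. The data were Cy3 fluorescence of library hairpins, with annealed Cy3 and quencher oligos, on a sequenced MiSeq flow cell in 50 mM Na-HEPES pH 8.0, 25 mM NaCl, imaged in 2.5 °C steps up to 60 °C and normalised to pre-quench Cy3 and control constructs.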

[2] = folding enthalpy; higher = less favourable; fluorescence melt of hairpins on a sequencing array, two-state fit; settings: sodium 0.088 M
Summary of the method: as §1

## GAGCTAGGAAACTAACTC (((.(((....))).)))
[1]
  Tm: 30.4 °C
[2]
  folding enthalpy: -19.9 kcal/mol

## GAGCTAGGAAACTAGCCC (.(((((....))))).)
[1]
  Tm: 40.4 °C
[2]
  folding enthalpy: -12.9 kcal/mol

## GAGCTAGGAAACTAGTTC ((.((((....)))).))
[1]
  Tm: 37.2 °C
[2]
  folding enthalpy: -26.8 kcal/mol

## GAGCTCCGAAAGGATCTC (((.(((....))).)))
[1]
  Tm: 46.4 °C
[2]
  folding enthalpy: -25 kcal/mol

## GAGCTGCGAAAGCACTC (((.(((....))))))
[1]
  Tm: 46.2 °C
[2]
  folding enthalpy: -20.4 kcal/mol

## GAGCTGGGAAACCGGCTC ((((.((....)).))))
[1]
  Tm: 59.2 °C
[2]
  folding enthalpy: -38.5 kcal/mol

## GAGGAACGAAAGTTACTC (((.(((....))).)))
[1]
  Tm: 54.5 °C
[2]
  folding enthalpy: -39.3 kcal/mol

## GAGGAACGAAAGTTGCTC (((.(((....))).)))
[1]
  Tm: 53.9 °C
[2]
  folding enthalpy: -47.7 kcal/mol

## GAGGAAGAAATTCCTC ((((((....))))))
[1]
  Tm: 47.7 °C
[2]
  folding enthalpy: -25 kcal/mol

## GAGGAAGGAAACCTCCTC (((((.(....).)))))
[1]
  Tm: 36.6 °C
[2]
  folding enthalpy: -25.9 kcal/mol

## GAGGACGAAAGTCCCCTC ((((((....)))..)))
[1]
  Tm: 42.7 °C
[2]
  folding enthalpy: -10.3 kcal/mol

## GAGGACGAAAGTCCCTC ((((((....))).)))
[1]
  Tm: 51.2 °C
[2]
  folding enthalpy: -11.3 kcal/mol

## GAGGACGAAAGTCGACTC ((((((....)))..)))
[1]
  Tm: 40.6 °C
[2]
  folding enthalpy: -14.9 kcal/mol

## GAGGACGAAAGTCGCTC ((((((....))).)))
[1]
  Tm: 46 °C
[2]
  folding enthalpy: -17.8 kcal/mol

## GAGGACGAAAGTCTACTC ((((((....)))..)))
[1]
  Tm: 36.8 °C
[2]
  folding enthalpy: -12 kcal/mol

## GAGGACGAAAGTCTCCTC ((((((....)))..)))
[1]
  Tm: 36.3 °C
[2]
  folding enthalpy: -14.9 kcal/mol

## GAGGAGACGAAAGTCCTC (((..(((....))))))
[1]
  Tm: 40.8 °C
[2]
  folding enthalpy: -15.5 kcal/mol

## GAGGAGCGAAAGCTACTC (((.(((....))).)))
[1]
  Tm: 64.8 °C
[2]
  folding enthalpy: -31.4 kcal/mol

## GAGGAGGCGAAAGCCCTC (((..(((....))))))
[1]
  Tm: 44.1 °C
[2]
  folding enthalpy: -14.1 kcal/mol

## GAGGATGGAAACATCCCC (.(((((....))))).)
[1]
  Tm: 42.8 °C
[2]
  folding enthalpy: -11.5 kcal/mol

## GAGGCACGAAAGTGTCTC (((.(((....))).)))
[1]
  Tm: 64.5 °C
[2]
  folding enthalpy: -29 kcal/mol

## GAGGCCGAAAGGCCACTC ((((((....)))..)))
[1]
  Tm: 60.4 °C
[2]
  folding enthalpy: -10.2 kcal/mol

## GAGGCCGAAAGGCGACTC ((((((....)))..)))
[1]
  Tm: 44.7 °C
[2]
  folding enthalpy: -12.7 kcal/mol

## GAGGGACGAAAGTCACTC (((.(((....))).)))
[1]
  Tm: 65.6 °C
[2]
  folding enthalpy: -31.2 kcal/mol

## GAGGGAGGAAACCCCCTC (((((.(....).)))))
[1]
  Tm: 46.3 °C
[2]
  folding enthalpy: -28.5 kcal/mol

## GAGGGCGAAAGCCAACTC ((((((....)))..)))
[1]
  Tm: 41.7 °C
[2]
  folding enthalpy: -13 kcal/mol

## GAGGGCGAAAGCCGACTC ((((((....)))..)))
[1]
  Tm: 44.6 °C
[2]
  folding enthalpy: -13 kcal/mol

## GAGGGCGAAAGCCGCTC ((((((....))).)))
[1]
  Tm: 54.5 °C
[2]
  folding enthalpy: -13 kcal/mol

## GAGGGGCGAAAGCCTCTC (((.(((....))).)))
[1]
  Tm: 58 °C
[2]
  folding enthalpy: -23.3 kcal/mol

## GAGGGGGCGAAAGCCCTC (((..(((....))))))
[1]
  Tm: 40.6 °C
[2]
  folding enthalpy: -7.85 kcal/mol

## GAGGGTGCGAAAGCACTC (((..(((....))))))
[1]
  Tm: 41.1 °C
[2]
  folding enthalpy: -8.61 kcal/mol

## GAGGTAGCGAAAGCTCTC (((..(((....))))))
[1]
  Tm: 38 °C
[2]
  folding enthalpy: -13.6 kcal/mol

## GAGGTAGGAAACTACTTC ((.((((....)))).))
[1]
  Tm: 32.5 °C
[2]
  folding enthalpy: -30.1 kcal/mol

## GAGGTCACGAAAGTGCTC (((..(((....))))))
[1]
  Tm: 30.7 °C
[2]
  folding enthalpy: -13.4 kcal/mol

## GAGGTCGGAAACGGCCTC ((((.((....)).))))
[1]
  Tm: 62.3 °C
[2]
  folding enthalpy: -41.8 kcal/mol

## GAGGTGCGAAAGCATCTC (((.(((....))).)))
[1]
  Tm: 59.3 °C
[2]
  folding enthalpy: -34 kcal/mol

## GAGGTGGAAACACCTC ((((((....))))))
[1]
  Tm: 63.4 °C
[2]
  folding enthalpy: -33.3 kcal/mol

## GAGGTGGGAAACCGCTTC ((.(.((....)).).))
[1]
  Tm: 50 °C
[2]
  folding enthalpy: -19.1 kcal/mol

## GAGGTTGGAAACAACCCC (.(((((....))))).)
[1]
  Tm: 40.5 °C
[2]
  folding enthalpy: -13.2 kcal/mol

## GAGGTTGGAAACGACTTC ((.((.(....).)).))
[1]
  Tm: 35.2 °C
[2]
  folding enthalpy: -24.9 kcal/mol

## GAGTAACGAAAGTTGCTC (((.(((....))).)))
[1]
  Tm: 53.2 °C
[2]
  folding enthalpy: -52 kcal/mol

## GAGTAAGCGAAAGCTCTC (((..(((....))))))
[1]
  Tm: 35.7 °C
[2]
  folding enthalpy: -13.4 kcal/mol

## GAGTACCGAAAGGTGCTC (((.(((....))).)))
[1]
  Tm: 60.6 °C
[2]
  folding enthalpy: -36.6 kcal/mol

## GAGTACCGAAAGGTTCTC (((.(((....))).)))
[1]
  Tm: 47.9 °C
[2]
  folding enthalpy: -30.7 kcal/mol

## GAGTACGAAAGTACGCTC ((((((....)))..)))
[1]
  Tm: 53.9 °C
[2]
  folding enthalpy: -16.3 kcal/mol

## GAGTACGAAAGTAGGCTC ((((((....)))..)))
[1]
  Tm: 36.1 °C
[2]
  folding enthalpy: -19.6 kcal/mol

## GAGTAGGGAAACCCACTC ((((.((....)).))))
[1]
  Tm: 39.6 °C
[2]
  folding enthalpy: -32 kcal/mol

## GAGTATGGAAACACACTC ((((.((....)).))))
[1]
  Tm: 31.7 °C
[2]
  folding enthalpy: -24.9 kcal/mol

## GAGTATGGAAACATATTC ((.((((....)))).))
[1]
  Tm: 30.8 °C
[2]
  folding enthalpy: -21.2 kcal/mol

## GAGTCACCGAAAGGTCTC (((..(((....))))))
[1]
  Tm: 28.1 °C
[2]
  folding enthalpy: -12.6 kcal/mol

## GAGTCACGAAAGTGCTC (((.(((....))))))
[1]
  Tm: 48.6 °C
[2]
  folding enthalpy: -23.8 kcal/mol

## GAGTCAGGAAACTAACTC ((((.((....)).))))
[1]
  Tm: 25.4 °C
[2]
  folding enthalpy: -12.4 kcal/mol

## GAGTCCCCGAAAGGGCTC (((..(((....))))))
[1]
  Tm: 44.4 °C
[2]
  folding enthalpy: -19.2 kcal/mol

## GAGTCCGAAAGGATCTC ((((((....))).)))
[1]
  Tm: 50 °C
[2]
  folding enthalpy: -31 kcal/mol

## GAGTCCGGAAACGAACTC ((((.((....)).))))
[1]
  Tm: 41.7 °C
[2]
  folding enthalpy: -34.6 kcal/mol

## GAGTCGGAAACGACTC ((((((....))))))
[1]
  Tm: 65.9 °C
[2]
  folding enthalpy: -37.5 kcal/mol

## GAGTCTACGAAAGTACTC (((..(((....))))))
[1]
  Tm: 27.2 °C
[2]
  folding enthalpy: -15 kcal/mol

## GAGTCTGGAAACAGACCC (.(((((....))))).)
[1]
  Tm: 38 °C
[2]
  folding enthalpy: -14.2 kcal/mol

## GAGTCTGGAAACAGACTC (((((((....)))))))
[1]
  Tm: 65.3 °C
[2]
  folding enthalpy: -39.9 kcal/mol

## GAGTGACGAAAGTCGCTC (((.(((....))).)))
[1]
  Tm: 64.8 °C
[2]
  folding enthalpy: -38.9 kcal/mol

## GAGTGAGGAAACTCACCC (.(((((....))))).)
[1]
  Tm: 39.4 °C
[2]
  folding enthalpy: -13.9 kcal/mol

## GAGTGAGGAAACTCGCTC (((.(((....))).)))
[1]
  Tm: 50.6 °C
[2]
  folding enthalpy: -49.6 kcal/mol

## GAGTGAGGAAACTCGTTC ((..(((....)))..))
[1]
  Tm: 27.6 °C
[2]
  folding enthalpy: -11.8 kcal/mol

## GAGTGCACGAAAGTGCTC (((..(((....))))))
[1]
  Tm: 37.4 °C
[2]
  folding enthalpy: -7.52 kcal/mol

## GAGTGCCGAAAGGCCCTC (((.(((....))).)))
[1]
  Tm: 51.3 °C
[2]
  folding enthalpy: -18.3 kcal/mol

## GAGTGCCGAAAGGCTCTC (((.(((....))).)))
[1]
  Tm: 56.4 °C
[2]
  folding enthalpy: -25.6 kcal/mol

## GAGTGCGAAAGCAATCTC ((((((....)))..)))
[1]
  Tm: 53.7 °C
[2]
  folding enthalpy: -21.4 kcal/mol

## GAGTGCGAAAGCACACTC ((((((....)))..)))
[1]
  Tm: 58.6 °C
[2]
  folding enthalpy: -12.6 kcal/mol
